Changes are numbered by the printed parent chain.
What was measured:
OSBP-S381A = molecular target: T1, OSBP-S381A (Oryctolagus cuniculus, UniProt P16258, S381A); assay: Specific binding of [3H]25OH by purified OSBP-S381A; design: species or system rabbit
T1 sequence (P16258 1-809 S381A): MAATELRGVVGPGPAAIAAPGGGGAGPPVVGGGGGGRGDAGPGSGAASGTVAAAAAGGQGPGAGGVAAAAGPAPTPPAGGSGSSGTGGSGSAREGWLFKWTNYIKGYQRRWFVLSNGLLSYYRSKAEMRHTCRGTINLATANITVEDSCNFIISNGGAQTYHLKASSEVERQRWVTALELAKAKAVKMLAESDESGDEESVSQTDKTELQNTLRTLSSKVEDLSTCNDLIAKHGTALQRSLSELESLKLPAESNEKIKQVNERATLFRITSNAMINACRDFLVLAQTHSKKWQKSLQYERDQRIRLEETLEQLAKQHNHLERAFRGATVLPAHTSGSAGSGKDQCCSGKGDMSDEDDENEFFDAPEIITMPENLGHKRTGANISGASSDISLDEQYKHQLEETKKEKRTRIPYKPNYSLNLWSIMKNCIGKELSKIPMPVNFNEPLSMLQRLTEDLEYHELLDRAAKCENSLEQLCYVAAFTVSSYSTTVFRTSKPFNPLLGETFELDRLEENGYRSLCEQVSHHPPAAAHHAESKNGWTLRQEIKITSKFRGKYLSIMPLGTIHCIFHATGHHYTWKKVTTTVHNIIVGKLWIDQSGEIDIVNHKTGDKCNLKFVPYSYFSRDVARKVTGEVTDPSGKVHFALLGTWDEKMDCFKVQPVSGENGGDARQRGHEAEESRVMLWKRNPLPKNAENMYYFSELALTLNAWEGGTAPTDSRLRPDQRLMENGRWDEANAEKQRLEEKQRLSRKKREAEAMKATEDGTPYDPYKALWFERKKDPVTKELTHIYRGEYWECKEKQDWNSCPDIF
Procedure, shortened: (§1)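 His-tagged (C-terminal V5-His) rabbit OSBP or mutant expressed in Sf21 cells by baculovirus, purified and kept in Tris-HCl pH 7.4/250 mM NaCl. 12 pmol protein incubated with [3H]25OH in 10 mM HEPES pH 7.4, 100 mM KCl, 2% polyvinyl alcohol at 4°C, 16 h. Charcoal-dextran added for 30 min, then spun 10,000 × g, 10 min. Supernatant bound sterol counted by scintillation. Specific binding is total minus binding with 40-fold excess unlabeled 25OH.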

OSBP [1] = molecular target: T2, OSBP (Oryctolagus cuniculus, UniProt P16258); assay: Specific binding of [3H]25OH by purified OSBP; design: species or system rabbit
T2 sequence (P16258 1-809): T1 sequence (P16258 1-809 S381A) with A381S
Procedure, shortened: as §1

OSBP-S3E = molecular target: T3, OSBP-S3E (Oryctolagus cuniculus, UniProt P16258, S381E/S384E/S387E); assay: Specific binding of [3H]25OH by purified OSBP-S3E; design: species or system rabbit
T3 sequence (P16258 2-809 S381E/S384E/S387E limits assumed): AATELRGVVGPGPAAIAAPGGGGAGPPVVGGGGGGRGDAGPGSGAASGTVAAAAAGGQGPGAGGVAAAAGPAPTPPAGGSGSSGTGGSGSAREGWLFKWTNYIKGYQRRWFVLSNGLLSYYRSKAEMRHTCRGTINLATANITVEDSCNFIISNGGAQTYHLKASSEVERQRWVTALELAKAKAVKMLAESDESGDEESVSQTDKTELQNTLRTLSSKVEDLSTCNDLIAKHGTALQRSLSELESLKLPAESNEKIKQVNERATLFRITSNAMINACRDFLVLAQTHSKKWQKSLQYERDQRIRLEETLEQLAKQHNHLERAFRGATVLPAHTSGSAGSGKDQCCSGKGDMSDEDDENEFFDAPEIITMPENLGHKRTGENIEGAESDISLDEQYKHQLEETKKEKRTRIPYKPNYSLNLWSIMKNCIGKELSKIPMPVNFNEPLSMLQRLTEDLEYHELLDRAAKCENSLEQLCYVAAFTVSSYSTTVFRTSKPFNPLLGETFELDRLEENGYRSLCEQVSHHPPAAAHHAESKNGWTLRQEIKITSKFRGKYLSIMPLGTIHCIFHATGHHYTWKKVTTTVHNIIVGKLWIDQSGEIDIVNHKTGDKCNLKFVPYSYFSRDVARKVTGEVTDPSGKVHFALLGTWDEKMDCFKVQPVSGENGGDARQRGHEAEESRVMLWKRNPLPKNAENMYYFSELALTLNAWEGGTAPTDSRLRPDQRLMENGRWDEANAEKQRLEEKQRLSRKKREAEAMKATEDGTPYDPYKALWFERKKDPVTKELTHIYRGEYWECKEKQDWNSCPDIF
Procedure, shortened: as §1

OSBP-S5E = molecular target: T4, OSBP-S5E (Oryctolagus cuniculus, UniProt P16258, S381E/S384E/S387E/S388E/S391E); assay: Specific binding of [3H]25OH by purified OSBP-S5E; design: species or system rabbit
T4 sequence (P16258 1-809 S381E/S384E/S387E/S388E/S391E): T1 sequence (P16258 1-809 S381A) with A381E, S384E, S387E, S388E, S391E
Procedure, shortened: as §1

SM synthesis = assay: 25OH-activated SM synthesis; type: cell-based, CHO cells; conditions: 25OH 6 μM, 6 h
Procedure, shortened: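 OSBP-deficient CHO cells (stable lentiviral shOSBP) grown in DMEM with 5% fetal calf serum, transiently transfected for 48 h (Lipofectamine 2000) with OSBP constructs carrying three silent shRNA-resistant mutations. Cells then treated with 25OH (6 μM) or solvent control for 6 h. SM and ceramide synthesis measured by [3H]serine incorporation. Mean and SEM of three experiments.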

OSBP [2] = molecular target: T2, OSBP; assay: Direct extraction of radiolabeled PI or PI; type: binding, rabbit; conditions: OSBP 50 pmol; liposomes with 0.5 mol% [32P]PI(4)P; compared with [3H]PI
[3] = [3H]25OH, 12 pmol protein, 4°C, 16 h

## C[C@H](CCCC(C)(C)O)[C@H]1CC[C@H]2[C@@H]3CC=C4C[C@@H](O)CC[C@]4(C)[C@H]3CC[C@]12C [25OH, 25-hydroxycholesterol]
OSBP-S381A
  Kd: 51 ± 12 nM
OSBP-S381A; [3]
  Bmax: 0.68 ± 0.11
OSBP [1]
  Kd: 28 ± 5 nM
OSBP [1]; [3]
  Bmax: 0.63 ± 0.05
OSBP-S3E
  Kd: 58 ± 14 nM
OSBP-S3E; [3]
  Bmax: 0.49 ± 0.15
OSBP-S5E
  Kd: 35 ± 9 nM
OSBP-S5E; [3]
  binding capacity (Bmax): 2.0 ± 0.26
SM synthesis; deficient CHO cells expressing S381A/S3A, S5E/S3D or S5E/S3A double mutants
  activation of SM synthesis: 2.5 fold
SM synthesis; deficient CHO cells expressing wild-type OSBP
  activation of SM synthesis: 2.5 fold

## phosphatidylinositol 4-phosphate [PI(4)P]
OSBP [2]
  extraction from liposomes into supernatant: extracted significantly more
